How the values were obtained:
[1] = system: KM12 colon cancer cell line; experiment: NCI-60 panel screen, KM12; format: cell-based, human; conditions: 10 µM, cell line highly expressing KLF5
[2] = system: KLF5; experiment: Western blot of endogenous KLF5 levels in IEC-6 cells; format: cell-based, rat; conditions: wide range of concentrations
[3] = system: DLD-1 cells; experiment: Cell viability assay; format: cell-based, human; conditions: 48 h; for effect on proliferation of DLD-1 cells: various concentrations
How it was run: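 DLD-1 cells were plated at 10⁴ per well in 96-well plates. They were dosed at once with increasing concentrations of test compound in DMSO (final 0.4%) or with DMSO alone. After 48 h, viability was read by Cell-Titer Glo luminescence. The DMSO control was set to 100%. Runs were done in triplicate, and IC50 came from a nonlinear sigmoidal dose-response fit.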

[4] = system: EGR1; experiment: Western blot of EGR1 in DLD-1 cells; format: cell-based, human; conditions: DLD-1, 10 µM, 24 h
How it was run: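 DLD-1 cells were seeded at 2 × 10⁵ per well in 1 ml medium. At 24 h after seeding they were given test compound in DMSO or DMSO alone for 24 h. Lysates were made in Laemmli buffer, separated by polyacrylamide gel electrophoresis and transferred to nitrocellulose. Membranes were probed with rabbit anti-EGR1, and scanned films were quantified by densitometry.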

[5] = system: NCI-60 panel of human cancer cell lines; experiment: NCI-60 panel screen; format: cell-based; conditions: 10 µM
[6] = system: leukemia cell lines; experiment: NCI-60 panel screen, leukemia lines; format: cell-based, human; conditions: 10 µM
[7] = system: KLF5; experiment: Western blot of endogenous KLF5 protein levels in DLD-1 cells; format: cell-based, human; conditions: 24 h; for effect on endogenous KLF5 levels: DLD-1, 10 µM
How it was run: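 DLD-1 cells were seeded at 2 × 10⁵ per well in 1 ml medium. At 24 h after seeding they were treated with 5 or 10 µM test compound in DMSO, or with DMSO alone, for 24 h. Cells were lysed in Laemmli buffer, run on polyacrylamide gel and transferred to nitrocellulose. Blots were probed with rabbit polyclonal anti-KLF5 (residues 95–111) and mouse monoclonal anti-β-actin, and scanned films were quantified by densitometry.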

## CN(C(=O)COC(=O)/C=C/c1cccc([N+](=O)[O-])c1)C1CCS(=O)(=O)C1 (stereo not shown) [CID 5951923]
[1]
  inhibition of KM12 colon cancer cell line: poor inhibition
[2]
  effect on endogenous KLF5 levels in IEC-6 cells: neither CIDs 4395011 nor 5951923 reduced endogenous KLF5 levels
[3]
  effect on proliferation of DLD-1 cells: inhibited proliferation of DLD-1 cells in a dose-dependent manner
[4]
  effect on EGR1: downregulated EGR1
[5]
  potency of inhibition in NCI-60 panel: potency was weak
[6]
  inhibition of leukemia cell lines: inhibition in a number of leukemia cell lines

## C[C@@H]1O[C@@H](O[C@H]2C[C@@H](O)[C@]3(CO)[C@H]4[C@H](O)C[C@]5(C)[C@@H](C6=CC(=O)OC6)CC[C@]5(O)[C@@H]4CC[C@]3(O)C2)[C@H](O)[C@H](O)[C@H]1O [compound 439501]
[3]
  effect on proliferation of DLD-1 cells: inhibited proliferation of DLD-1 cells in a dose-dependent manner
[3]; read-out: IC50 for DLD-1 proliferation (cell viability), Cell-Titer Glo
  IC50: 46 nM
[7]; DLD-1, 5 and 10 µM
  inhibitory effect on KLF5 levels relative to the other three tested compounds: more pronounced

## CC1=CCCC2(C)C(CCC2(O)CN(CCc2cccs2)S(=O)(=O)c2cccs2)c2ccc(cc2C(=O)Cc2c(F)cccc2Cl)CC(O)CC1 (stereo not shown) [compound 4395011]
[2]
  effect on endogenous KLF5 levels in IEC-6 cells: neither CIDs 4395011 nor 5951923 reduced endogenous KLF5 levels

## CN(C(=O)CNC(=O)/C=C/c1cccc([N+](=O)[O-])c1)C1CCS(=O)(=O)C1 (stereo not shown) [compound 46931037]
[7]
  effect on endogenous KLF5 levels: similarly affect KLF5 protein levels
[4]
  effect on EGR1: downregulated EGR1

## CN(C(=O)CNC(=O)/C=C/c1cccc(Cl)c1)C1CCS(=O)(=O)C1 (stereo not shown) [compound 46931043]
[7]
  effect on endogenous KLF5 levels: similarly affect KLF5 protein levels
